These results are taken from ChEMBL document CHEMBL1144562, “Synthesis of a new class of 2-anilino substituted nicotinyl arylsulfonylhydrazides as potential anticancer and antibacterial agents” (2007).

What all share (format): functional
The test system of one assay is Bacillus subtilis. The experiment in a line: Antibacterial activity against Bacillus subtilis MTCC 441 after 18 hrs. The note with it: MTCC 441, 18 h. In a few lines: (§1)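 Disc diffusion (Kirby–Bauer) on Mueller-Hinton agar inoculated with fresh bacteria at 1-5 × 10^4 cfu mL-1. Compounds were dissolved in DMF at a range of concentrations, and discs were placed in triplicate. Plates were incubated at 30 °C for 18 h. MIC was taken as the lowest concentration giving no visible bacterial growth on the plate.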

In another assay the test system is Pseudomonas aeruginosa. Briefly: Antibacterial activity against Pseudomonas aeruginosa MTCC 424 after 18 hrs. Particulars: MTCC 424, 18 h. The essentials: as §1
A further assay concerns Vibrio. The experiment in a line: Antibacterial activity against Vibrio species after 18 hrs. The essentials: as §1
For assay [1], the system named is Staphylococcus epidermidis. The experiment in a line: Antibacterial activity against Staphylococcus epidermidis MTCC 435 after 18 hrs. Particulars: MTCC 435, 18 h. The essentials:
as §1

The next assay relates to Escherichia coli. The experiment in a line: Antibacterial activity against Escherichia coli MTCC 448 after 18 hrs. The note with it: MTCC 448, 18 h. The essentials: as §1

Converted amounts (≈) assume the structure as drawn.

For orientation: MIC means the lowest concentration found to suppress growth. With `CC(=O)Nc1ccc(S(=O)(=O)NNC(=O)c2cccnc2Nc2ccc(F)cc2)cc1`, the MIC in the assay with Bacillus subtilis is 16 µg/mL (≈ 36.1 µM); against Pseudomonas aeruginosa, greater than 25 µg/mL; against Vibrio it was 22 µg/mL (≈ 49.6 µM); in assay [1], 19 µg/mL (≈ 42.8 µM); in the assay with Escherichia coli it was 20 µg/mL (≈ 45.1 µM).
As for `COc1ccc(Nc2ncccc2C(=O)NNS(=O)(=O)c2ccc(C)cc2)cc1`, the MIC with Bacillus subtilis is 8 µg/mL (≈ 19.4 µM); in the assay on Pseudomonas aeruginosa it was greater than 25 µg/mL; against Vibrio, 19 µg/mL (≈ 46.1 µM); in assay [1] it was 17 µg/mL (≈ 41.2 µM); in the assay with Escherichia coli, 15 µg/mL (≈ 36.4 µM).
The like results for `Cc1ccc(S(=O)(=O)NNC(=O)c2cccnc2Nc2ccc(Cl)cc2)cc1` were, in that order, 9 µg/mL (≈ 21.6 µM), greater than 25 µg/mL, 23 µg/mL (≈ 55.2 µM), 14 µg/mL (≈ 33.6 µM) and 16 µg/mL (≈ 38.4 µM).
For `O=C(NNS(=O)(=O)c1ccc(F)cc1)c1cccnc1Nc1ccc(F)cc1` the same measures were 10 µg/mL (≈ 24.7 µM), greater than 25 µg/mL, 22 µg/mL (≈ 54.4 µM), 20 µg/mL (≈ 49.5 µM) and 13 µg/mL (≈ 32.1 µM).
In the case of `Nc1ccc(S(N)(=O)=O)cc1` [SULFANILAMIDE], the MIC against Bacillus subtilis is greater than 128 µg/mL; with Pseudomonas aeruginosa it was greater than 512 µg/mL; against Vibrio, greater than 512 µg/mL; in assay [1], greater than 512 µg/mL; in the assay on Escherichia coli, greater than 128 µg/mL.
In the case of `Nc1ccc(S(=O)(=O)Nc2ncccn2)cc1` [SULFADIAZINE], the minimum inhibitory concentration (MIC) in the assay on Bacillus subtilis worked out at 18 µg/mL (≈ 71.9 µM); against Pseudomonas aeruginosa, 22 µg/mL (≈ 87.9 µM); with Vibrio, 13 µg/mL (≈ 51.9 µM); in assay [1] it was 20 µg/mL (≈ 79.9 µM); against Escherichia coli, 15 µg/mL (≈ 59.9 µM).
As to `O=C(NNS(=O)(=O)c1ccc(Cl)cc1)c1cccnc1Nc1ccc(F)cc1`, the MIC with Bacillus subtilis was 10 µg/mL (≈ 23.8 µM); against Pseudomonas aeruginosa it was greater than 25 µg/mL; with Vibrio, 21 µg/mL (≈ 49.9 µM); in assay [1], 16 µg/mL (≈ 38 µM); in the assay on Escherichia coli it was 18 µg/mL (≈ 42.8 µM).
The like results for `O=C(NNS(=O)(=O)c1ccccc1)c1cccnc1Nc1ccccc1` were, in that order, 17 µg/mL (≈ 46.1 µM), greater than 25 µg/mL, 20 µg/mL (≈ 54.3 µM), 21 µg/mL (≈ 57 µM) and 20 µg/mL (≈ 54.3 µM).
